Calls of active or inactive are those of the source. The calls are words filed in the database; no cut-off is given here.
Columns and labels:
Rattus norvegicus [1] = assay: Increase in uterine weight in po dosed ovariectomized rat osteopenia model administered daily measured after 2 weeks; format: functional, organism-based
Rattus norvegicus [2] = assay: Decrease in bone resorption in ovariectomized rat assessed as decrease in urine deoxypyridinoline level at 0.1 mg/kg, po administered daily measured after 2 weeks; format: functional, organism-based; set-up: dose 0.1 mg/kg
Summary of the method: (§1)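 Adult (>6 months) female rats, housed singly on a casein-based diet, ovariectomized under sterile conditions and anesthesia; 6-14 per group. From 24 h after surgery, daily oral gavage of an aqueous suspension in 0.5% Methocel for 2 or 6 weeks. […] Urine deoxypyridinoline measured as bone-resorption marker.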

Estrogen receptor beta = Estrogen receptor beta (Homo sapiens, UniProt Q92731); assay: Inhibition of fluormone ES2 binding to estrogen receptor beta after 1 hr by fluorescence polarization assay
Estrogen receptor [3] = target: T1, Estrogen receptor (Homo sapiens, UniProt P03372); assay: Displacement of radiolabeled estrogen from estrogen receptor alpha by scintillation counting
T1 sequence (P03372 whole entry): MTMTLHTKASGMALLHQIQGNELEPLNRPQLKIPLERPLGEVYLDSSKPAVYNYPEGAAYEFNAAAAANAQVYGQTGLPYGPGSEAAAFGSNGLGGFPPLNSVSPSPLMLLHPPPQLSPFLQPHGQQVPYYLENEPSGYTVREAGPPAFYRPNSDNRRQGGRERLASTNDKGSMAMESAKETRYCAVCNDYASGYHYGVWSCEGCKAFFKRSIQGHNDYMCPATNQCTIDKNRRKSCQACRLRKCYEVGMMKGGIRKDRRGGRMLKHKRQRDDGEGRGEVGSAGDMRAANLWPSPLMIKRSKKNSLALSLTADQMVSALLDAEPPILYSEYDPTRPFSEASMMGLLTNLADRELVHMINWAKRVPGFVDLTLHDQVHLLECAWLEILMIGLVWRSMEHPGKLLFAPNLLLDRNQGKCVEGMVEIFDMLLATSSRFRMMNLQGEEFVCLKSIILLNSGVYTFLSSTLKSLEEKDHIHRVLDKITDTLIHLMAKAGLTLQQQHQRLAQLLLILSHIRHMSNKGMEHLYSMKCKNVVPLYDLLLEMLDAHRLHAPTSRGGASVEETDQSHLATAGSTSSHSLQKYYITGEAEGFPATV

Estrogen receptor [4] = target: T1, Estrogen receptor; assay: Antagonist activity at estrogen receptor in human Ishikawa cells assessed as 17-beta-estradiol-induced alkaline phosphatase activity after 3 days by chemiluminescence assay; format: functional, cell-based
Rattus norvegicus [5] = species: Rattus norvegicus; assay: animal or person; format: functional; details: Uterus, 72 h, route oral
[6] = Oral bioavailability in rat at 10 mg/kg administered as single dose by LC-MS/MS analysis; format: ADME, organism-based; details: in vivo
Summary of the method: (§2)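 Single-dose rat pharmacokinetics. IV dosing at 1-3 mg/kg as a solution in 10% β-cyclodextrin; oral gavage at 10 mg/kg as a uniform suspension in 0.5% methylcellulose. Blood (0.5 mL) collected into heparinized tubes by orbital sinus puncture after dosing. Plasma extracted into acetonitrile with an internal standard and analysed by LC-MS-MS against standards to obtain PK parameters.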

[7] = Cmax in rats after 10 mg/kg oral dose; format: ADME, organism-based; set-up: dose 10 mg/kg, route oral; details: rat, in vivo; summary of the method: as §2
[8] = Tmax in rat at 10 mg/kg, po administered as single dose by LC-MS/MS analysis; format: ADME, organism-based; set-up: dose 10 mg/kg, route oral; details: in vivo; summary of the method: as §2
[9] = Half life in rat at 10 mg/kg, po administered as single dose by LC-MS/MS analysis; format: ADME, organism-based; set-up: dose 10 mg/kg, route oral; details: in vivo; summary of the method: as §2
[10] = AUC in rat at 10 mg/kg, po administered as single dose by LC-MS/MS analysis; format: ADME, organism-based; set-up: dose 10 mg/kg, route oral; details: plasma; summary of the method: as §2
Rattus norvegicus [11] = assay: Metabolite Cmax in rats after 10 mg/kg JNJ-1968990 oral dose; format: ADME, organism-based; set-up: dose 10 mg/kg, route oral; details: in vivo; summary of the method: as §2
Rattus norvegicus [12] = assay: Metabolic stability in rat assessed as (R)-5-[4-(2-Dimethylamino-ethoxy)-phenyl]-11,12-dihydro-5H-6,13-dioxa-benzo[3,4]cyclohepta[1,2-a]naphthalene-2,8-diol Tmax at 10 mg/kg, po administered as single dose by LC-MS/MS analysis; format: ADME, organism-based; set-up: dose 10 mg/kg, route oral; details: in vivo; summary of the method: as §2
Rattus norvegicus [13] = assay: Metabolite Cmax in rats after 10 mg/kg JNJ-26529126 oral dose; format: ADME, organism-based; set-up: dose 10 mg/kg, route oral; details: in vivo; summary of the method: as §2
Rattus norvegicus [14] = assay: Metabolic stability in rat assessed as (R)-5-[4-(2-Dimethylamino-ethoxy)-phenyl]-11,12-dihydro-5H-6,13-dioxa-benzo[3,4]cyclohepta[1,2-a]naphthalene-2,8-diol Tmax at 2 mg/kg, iv administered as single dose by LC-MS/MS analysis; format: ADME, organism-based; set-up: dose 2 mg/kg, route intravenous; details: in vivo; summary of the method: as §2
Rattus norvegicus [15] = assay: Metabolite Cmax in rats after 10 mg/kg JNJ-26529152 oral dose; format: ADME, organism-based; set-up: dose 10 mg/kg, route oral; details: in vivo; summary of the method: as §2
Rattus norvegicus [16] = assay: Metabolite Cmax in rats after 2 mg/kg JNJ-1968990 intravenous dose; format: ADME, organism-based; set-up: dose 2 mg/kg, route intravenous; details: in vivo; summary of the method: as §2
Rattus norvegicus [17] = assay: Estrogenic activity in ovariectomized rat assessed as minor increase in uterine epithelial thickness at 0.1 to 1 mg/kg, po administered daily measured after 6 week by immunohistochemical analysis; format: functional, organism-based
Rattus norvegicus [18] = assay: Decrease in bone resorption in ovariectomized rat assessed as decrease in urine deoxypyridinoline level at 0.1 to 1 mg/kg, po administered daily measured after 2 weeks; format: functional, organism-based; summary of the method: as §1
Rattus norvegicus [19] = assay: Decrease in plasma cholesterol level in po dosed ovariectomized rat osteopenia model administered daily measured after 2 weeks; format: functional, organism-based
Rattus norvegicus [20] = assay: Increase in vaginal fluidity in ovariectomized rat at 1.4 mg/kg, po administered daily measured after 6 weeks by cytology analysis; format: functional, organism-based; set-up: dose 1.4 mg/kg
Rattus norvegicus [21] = assay: Increase in vaginal secretion in ovariectomized rat at 0.1 to 1 mg/kg, po administered daily measured after 2 weeks by cytology analysis; format: functional, organism-based
Summary of the method: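 Ovariectomized adult female rats dosed daily by oral gavage (0.5% Methocel suspension) for 2 or 6 weeks from 24 h after surgery. Vaginal fluid collected with a cotton swab and its absolute weight determined per animal.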

Rattus norvegicus [22] = assay: Metabolic stability in rat assessed as 2-Methoxy-5R-(-)-[4-(2-piperidin-1-ylethoxy)-phenyl]-11,12-dihydro-5H-6,13-dioxabenzo[3,4]cyclohepta[1,2-a]-naphthalen-8-ol Tmax at 10 mg/kg, po administered as single dose by LC-MS/MS analysis; format: ADME, organism-based; set-up: dose 10 mg/kg, route oral; details: in vivo; summary of the method: as §2
Rattus norvegicus [23] = assay: Metabolic stability in rat assessed as 2-Methoxy-5R-(-)-[4-(2-piperidin-1-ylethoxy)-phenyl]-11,12-dihydro-5H-6,13-dioxabenzo[3,4]cyclohepta[1,2-a]-naphthalen-8-ol Tmax at 2 mg/kg, iv administered as single dose by LC-MS/MS analysis; format: ADME, organism-based; set-up: dose 2 mg/kg, route intravenous; details: in vivo; summary of the method: as §2
Rattus norvegicus [24] = assay: Metabolic stability in rat assessed as 8-Methoxy-6R-(-)-[4-(2-piperidin-1-ylethoxy)phenyl]-11,12-dihydro-5H-6,13-dioxabenzo[3,4]cyclohepta-[1,2-a]naphthalen-2-ol Tmax at 10 mg/kg, po administered as single dose by LC-MS/MS analysis; format: ADME, organism-based; set-up: dose 10 mg/kg, route oral; details: in vivo; summary of the method: as §2
Rattus norvegicus [25] = assay: Metabolic stability in rat assessed as 8-Methoxy-6R-(-)-[4-(2-piperidin-1-ylethoxy)phenyl]-11,12-dihydro-5H-6,13-dioxabenzo[3,4]cyclohepta-[1,2-a]naphthalen-2-ol Tmax at 2 mg/kg, iv administered as single dose by LC-MS/MS analysis; format: ADME, organism-based; set-up: dose 2 mg/kg, route intravenous; details: in vivo; summary of the method: as §2

Sequence of Estrogen receptor beta (Q92731 whole entry): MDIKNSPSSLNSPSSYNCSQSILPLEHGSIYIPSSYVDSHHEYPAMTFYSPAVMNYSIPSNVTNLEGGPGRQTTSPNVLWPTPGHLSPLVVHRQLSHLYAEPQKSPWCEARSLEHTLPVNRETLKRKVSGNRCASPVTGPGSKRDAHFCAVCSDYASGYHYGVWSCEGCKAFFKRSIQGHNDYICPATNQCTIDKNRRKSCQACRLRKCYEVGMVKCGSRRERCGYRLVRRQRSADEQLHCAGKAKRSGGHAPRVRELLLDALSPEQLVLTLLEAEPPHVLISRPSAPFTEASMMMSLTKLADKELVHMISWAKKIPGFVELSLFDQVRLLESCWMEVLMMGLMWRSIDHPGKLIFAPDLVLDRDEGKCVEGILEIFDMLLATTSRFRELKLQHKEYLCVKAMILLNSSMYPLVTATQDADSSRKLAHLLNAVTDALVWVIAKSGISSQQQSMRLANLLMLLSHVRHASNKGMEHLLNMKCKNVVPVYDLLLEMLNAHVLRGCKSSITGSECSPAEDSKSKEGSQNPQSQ

IC50 (Estrogen receptor beta) [nM] | IC50 (Estrogen receptor [3]) [nM] | IC50 (Estrogen receptor [4]) [nM] | bioavailability [6] [%] | Cmax [7] [ng/mL] | Tmax [8] [h] | half-life [9] [h] | AUC [10] [ng·h/mL] | Cmax_metabolite (Rattus norvegicus [11]) [ng/mL] | Cmax_metabolite (Rattus norvegicus [16]) [ng/mL] | SMILES | Activity (Rattus norvegicus [1]) | inhibition in vivo at 1 mg/kg (Rattus norvegicus [5]) [%] | Activity (Rattus norvegicus [17]) | Activity (Rattus norvegicus [18]) | Activity (Rattus norvegicus [19]) | further results
21 | 1.1 | 0.2 | 11 | 91 | 5 | 4.8 | 1010 | 3.9 | 1.6 | Oc1ccc2c(c1)O[C@H](c1ccc(OCCN3CCCCC3)cc1)C1=C2CCOc2cc(O)ccc21 | inactive | 135 |  |  |  | Activity (Rattus norvegicus [2]): Active; Tmax (Rattus norvegicus [12]): 6 h; Cmax_metabolite (Rattus norvegicus [13]): 14 ng/mL; Tmax (Rattus norvegicus [14]): 8 h; Cmax_metabolite (Rattus norvegicus [15]): 12 ng/mL
99 | 5.8 | 76 | 61 | 228 | 6 | 18.6 | 6730 | 91.4 | 15.2 | COc1ccc2c(c1)OCCC1=C2[C@@H](c2ccc(OCCN3CCCCC3)cc2)Oc2cc(O)ccc21 | inactive | 130 | Active | Active | Active | Activity (Rattus norvegicus [20]): Active; Activity (Rattus norvegicus [21]): inactive; Tmax (Rattus norvegicus [22]): 8 h; Tmax (Rattus norvegicus [23]): 8 h
7 | 9 | 259 | 58 | 219 | 6 | 19.8 | 6920 | 33.3 | 7.6 | COc1ccc2c(c1)O[C@H](c1ccc(OCCN3CCCCC3)cc1)C1=C2CCOc2cc(O)ccc21 | inactive | 99 | Active | Active | Active | Tmax (Rattus norvegicus [24]): 6 h; Tmax (Rattus norvegicus [25]): 8 h

Reference: ChEMBL document CHEMBL1153760, “Identification and structure-activity relationships of chromene-derived selective estrogen receptor modulators for treatment of postmenopausal symptoms” (J Med Chem, 2009)
